Published values pooled from the literature.
Target: Angiopoietin-1 receptor (TEK, Homo sapiens, UniProt Q02763)

For `O=C1CCc2cc(Nc3cc(OC4CCOCC4)c([N+](=O)[O-])cc3Cl)ccc2N1`, the remaining binding was 76% (cell-free assay, competition with immobilised ligand; 1 µM).
`FC(F)(F)Oc1cccc(-c2cnc3ccc(-c4ccncc4)nn23)c1` gave a remaining binding of 76% (cell-free assay, competition with immobilised ligand; 5 µM).
For `N[C@@H]1CCN(c2nccc(-c3cnn4ncccc34)n2)C1`, the remaining binding was 98% (binding; 1 µM).
The remaining binding of `C[C@@H](c1ccc(-n2cnc3c(N)ncnc32)cc1)N1CCc2nn(C)c(Cc3ccccc3)c2C1=O` is reported as 81% (binding, competition with immobilised ligand; 0.1 µM).
With `F[C@@H]1CCN(c2nccc(-c3cnn4ncccc34)n2)C1` the remaining binding was 100% (binding; 1 µM).
The remaining binding of `O=C(NCC1CCOCC1)c1n[nH]cc1NC(=O)c1c(F)cccc1F` is reported as 100% (binding, competition with immobilised ligand; 1 µM).
The remaining binding of `Nc1ncc2c(n1)-c1c([nH]c3ccc(C#CC4CC4)cc13)CCCC2` is reported as 100% (binding, competition with immobilised ligand; 1 µM).
The remaining binding of `Cc1cnn2ncc(-c3ccnc(N(C)C)n3)c2c1` is reported as 100% (binding; 1 µM).
For `C[C@@H](c1cccc(C#N)c1)n1cc(Cl)cc(C(N)=O)c1=N`, the remaining binding was 90% (cell-free assay, competition with immobilised ligand; 1 µM).
The remaining binding of `CN(CCCC(F)(F)F)c1nccc(-c2cnn3ncccc23)n1` is reported as 100% (binding; 1 µM).
`C[C@@H]1CN(c2ccc3ncc(-c4ccc5[nH]nc(C6CC6)c5c4)n3n2)C[C@H](C)O1` gave a remaining binding of 99% (binding, competition with immobilised ligand; 50 nM).
`CCCOc1ccc([C@@H]2[C@@H](C(=O)O)[C@H](c3ccc4c(c3)OCO4)CN2CC(=O)Nc2c(CC)cccc2CC)cc1` gave a remaining binding of 86% (cell-free assay, competition with immobilised ligand; 1 µM).
`O=C(c1ccc(Nc2ncc(Cl)c(-c3cc4ccccc4s3)n2)cc1)N1CCC(N2CCCC2)CC1` gave a remaining binding of 19% (binding, competition with immobilised ligand; 1 µM).
For `COc1cnc(Nc2cccc(S(N)(=O)=O)c2)nc1N1CCN(c2ccccc2)C(=O)C1`, the remaining binding was 100% (binding, competition with immobilised ligand; 1 µM).
`CN(C)C(=O)Cn1cc(-c2nc(C3(c4ccc(-c5cnc(N)nc5)cc4)CC3)no2)cn1` gave a remaining binding of 88% (cell-free assay, competition with immobilised ligand; 1 µM).
With `C[C@H]1CCN(c2nccc(-c3cnn4ncccc34)n2)C1` the remaining binding was 82% (binding; 1 µM).
`COc1cc(-c2cn(C3CCc4ccccc4N(CC(F)(F)F)C3=O)nn2)ccc1-n1ccc(C)n1` (stereo not shown) gave a remaining binding of 81% (cell-free assay, competition with immobilised ligand; 1 µM).
The remaining binding of `O=C(NCCCN1CCOCC1)c1ccc(Nc2ncc(Cl)c(-c3ccc(Cl)s3)n2)cc1` is reported as 47% (binding, competition with immobilised ligand; 1 µM).
`CCS(=O)(=O)c1cc2cc(C[C@@](O)(CC(C)(C)c3ccc(F)cc3C(N)=O)C(F)(F)F)[nH]c2cn1` has a remaining binding of 94% (cell-free assay, competition with immobilised ligand; 1 µM).
The remaining binding of `O=C(NCCCN1CCOCC1)c1ccc(Nc2nccc(-c3cc4ccccc4s3)n2)cc1` is reported as 58% (binding, competition with immobilised ligand; 1 µM).
The remaining binding of `CC1CCCN1c1nccc(-c2cnn3ncccc23)n1` (stereo not shown) is reported as 98% (binding; 1 µM).
With `C[C@H](NC(=O)c1cnc2n1[C@](C)(Cc1ccc(C#N)cc1)C(=O)N2c1cc(Cl)c(F)c(Cl)c1)C(=O)NC1(c2ccccn2)CC1` the remaining binding was 91% (cell-free assay, competition with immobilised ligand; 1 µM).
With `c1cnn2ncc(-c3ccnc(N4CCC45COC5)n3)c2c1` the remaining binding was 83% (binding; 1 µM).
With `CS(=O)(=O)N1CCCC(NC(=O)[C@H](CCC2CCCCC2)NC(=O)c2ccc(CNc3ncnc4c3nnn4-c3ccccc3)cc2)C1` (stereo partly shown) the remaining binding was 73% (cell-free assay, competition with immobilised ligand; 0.1 µM).
The remaining binding of `CC(C)(C)c1ccc(-c2nc(CBr)nn2-c2cccc(O)c2)cc1` is reported as 99% (cell-free assay, competition with immobilised ligand; 10 µM).
